From ChEMBL document CHEMBL1125200, “Structure-activity relationships of estrogenic ligands: synthesis and evaluation of (17 alpha, 20E)- and (17 alpha, 20Z)-21-halo-19-norpregna-1,3,5(10),20-tetraene-3,17 beta-diols” (J Med Chem, 1991)

Assays:
[1] = target: T1, Estrogen receptor (Ovis aries) (UniProt P49885+Q9TU15); assay: Relative binding affinity (RBA) for estrogen receptor of lamb uterine cytosol at OC relative to Estradiol; format: protein assay
Procedure, shortened: (§1)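 Competitive estrogen receptor binding in lamb uterine cytosol, with estradiol as the standard ligand (RBA = 100). Incubation was at 0–4 °C for 1–2 h.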

[2] = target: T2, Estrogen receptor (Rattus norvegicus) (UniProt P06211+Q62986); assay: Relative binding affinity (RBA) for estrogen receptor of rat uterine cytosol at 25 degree C relative to Estradiol; format: protein assay
Procedure, shortened: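 Cytosol source is the uterus of immature female Holtzman rats (21–25 days old), kept in liquid nitrogen. Graded concentrations of unlabeled ligand compete with [³H]estradiol during an 18 h incubation at 25 °C. RBA is expressed against estradiol set at 100.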

[3] = target: T2, Estrogen receptor (Rattus norvegicus); assay: Relative binding affinity (RBA) for estrogen receptor in rat uterine cytosol at OC relative to Estradiol; conditions: Uterus
Procedure, shortened: (§2)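 Uterine cytosol from immature female Holtzman rats (21–25 days old), stored in liquid nitrogen. Competition assay with varying concentrations of unlabeled competitor against [³H]estradiol, incubated at 0–4 °C for 1–2 h. RBA is reported relative to estradiol (RBA = 100).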

[4] = target: T1, Estrogen receptor (Ovis aries); assay: Relative binding affinity (RBA) for estrogen receptor in lamb uterine cytosol at OC relative to Estradiol; format: protein assay; conditions: Uterus; procedure, shortened: as §1
[5] = target: T2, Estrogen receptor (Rattus norvegicus); assay: Relative binding affinity (RBA) for estrogen receptor of rat uterine cytosol at OC relative to Estradiol; format: protein assay; procedure, shortened: as §2

Compound | relative binding affinity (RBA) [1] | RBA [2] | relative binding affinity (RBA) [3] | relative binding affinity (RBA) [4] | relative binding affinity (RBA) [5]
C[C@]12CC[C@@H]3c4ccc(O)cc4CC[C@H]3[C@@H]1CC[C@@]2(O)/C=C\Cl | 115 | 89 | 102 | – | –
C[C@]12CC[C@@H]3c4ccc(O)cc4CC[C@H]3[C@@H]1CC[C@@]2(O)/C=C\I | – | 62 | – | – | 77
C[C@]12CC[C@@H]3c4ccc(O)cc4CC[C@H]3[C@@H]1CC[C@@]2(O)/C=C/I | – | 776 | – | – | 202
C[C@]12CC[C@@H]3c4ccc(O)cc4CC[C@H]3[C@@H]1CC[C@@]2(O)/C=C/Cl | – | 199 | – | 74 | 126

Next, values leading:

relative binding affinity (RBA) [1] | RBA [2] | relative binding affinity (RBA) [3] | relative binding affinity (RBA) [4] | relative binding affinity (RBA) [5] | Compound
– | 661 | – | 117 | 195 | C[C@]12CC[C@@H]3c4ccc(O)cc4CC[C@H]3[C@@H]1CC[C@@]2(O)/C=C/Br
71 | 56 | 78 | – | – | C[C@]12CC[C@@H]3c4ccc(O)cc4CC[C@H]3[C@@H]1CC[C@@]2(O)/C=C\Br
